In the library only some 2.3% were active in any assay of this set; here they are far more common.
TRPC6 activator: activates the mouse TRPC6 cation channel | HEK293-TRPC6 membrane potential dye fluorescence; hits give high values | B-score at 10 µM | 310,000 tested, 0.13% active | Q61143;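 active means B-score of the integrated fluorescence ratio above library mean plus 3 SD, and starting fluorescence ratio within library mean plus 5 SD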;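 further: higher score means more depolarization so channel activation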
TRPC4 potent: TRPC4 (mouse) allosteric potentiation. Q9QUQ5. HEK293 TRPC4beta/mu-opioid, DAMGO EC20, Fluo-4 Ca2+ flux; hits give high values. B-score at 10 µM. 310,000 tested, 0.42% active. AID 2227;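 active means B-score of calcium response area above 5 SD of library B-scores, with initial fluorescence ratio within 5 SD of library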;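 further: B-score of integrated fluorescence ratio over time as area under calcium response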
Target sequence (Q9QUQ5 whole entry, looked up): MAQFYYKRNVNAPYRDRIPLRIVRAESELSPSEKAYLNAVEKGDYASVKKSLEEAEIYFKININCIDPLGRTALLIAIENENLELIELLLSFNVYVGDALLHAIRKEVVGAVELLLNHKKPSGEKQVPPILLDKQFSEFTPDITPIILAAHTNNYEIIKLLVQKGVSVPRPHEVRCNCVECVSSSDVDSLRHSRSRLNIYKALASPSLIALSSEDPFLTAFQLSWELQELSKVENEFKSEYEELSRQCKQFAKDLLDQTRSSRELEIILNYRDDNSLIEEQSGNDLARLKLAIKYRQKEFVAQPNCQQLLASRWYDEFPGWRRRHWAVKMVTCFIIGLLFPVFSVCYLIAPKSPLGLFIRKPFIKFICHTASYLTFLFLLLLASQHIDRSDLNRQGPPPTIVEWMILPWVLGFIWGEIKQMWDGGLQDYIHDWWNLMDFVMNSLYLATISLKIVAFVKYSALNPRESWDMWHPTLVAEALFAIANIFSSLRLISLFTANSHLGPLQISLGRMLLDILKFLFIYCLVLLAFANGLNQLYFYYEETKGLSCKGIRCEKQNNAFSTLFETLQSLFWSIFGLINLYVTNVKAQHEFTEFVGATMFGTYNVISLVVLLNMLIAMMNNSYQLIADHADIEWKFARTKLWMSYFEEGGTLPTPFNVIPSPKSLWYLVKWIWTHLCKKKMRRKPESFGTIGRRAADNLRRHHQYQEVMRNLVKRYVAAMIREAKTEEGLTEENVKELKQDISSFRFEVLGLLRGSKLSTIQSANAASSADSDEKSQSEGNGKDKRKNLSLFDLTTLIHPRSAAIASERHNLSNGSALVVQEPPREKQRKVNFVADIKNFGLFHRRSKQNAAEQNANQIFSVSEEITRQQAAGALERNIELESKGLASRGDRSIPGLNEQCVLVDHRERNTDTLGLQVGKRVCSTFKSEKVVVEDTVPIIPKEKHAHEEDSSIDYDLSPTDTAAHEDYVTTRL
TRPC4 agonist: activators of mouse TRPC4 channel. Q9QUQ5. HEK293 TRPC4beta/mu-opioid, Fluo4 calcium fluorescence; hits give high values. B-score at 10 µM. 310,000 tested, 0.49% active;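 active means B-score above 5 SD of library B-scores, and initial fluorescence ratio not above library mean plus 5 SD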;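 further: positive B-score marks a calcium rise read as TRPC4 activation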
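Assay system: HEK293 cells stably co-expressing mouse TRPC4beta and mu-opioid receptor / Timing: Fluo4 dye loading 45 min at room temperature, 110 s recording / Signal: Fluo4 calcium-sensitive dye fluorescence, kinetic, 1 Hz baseline / Read-out: integrated baseline-normalised fluorescence ratio, converted to per-well B score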
TRPC4 inh: inhibitors of mouse TRPC4 channel. 300,000 tested, 0.39% active. Q9QUQ5. HEK293 TRPC4beta/mu-opioid, DAMGO-evoked Fluo4 calcium flux; hits give low values. AID 2247. B-score at 10 µM;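 active means B-score over 3 SD under the library average, no early fluorescence shift, positive overall ratio signal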
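Assay system: HEK293 cells with stable TRPC4beta plus mu-opioid receptor expression. Dosing: single dose. Measured by: Fluo4 Ca2+ flux fluorescence. Also added: DAMGO in two steps, submaximal then maximal. Read-out: B score from integrated Fluo4 fluorescence ratio.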
TRPC6 inh: blocks the mouse TRPC6 cation channel. HEK293-TRPC6, membrane potential dye, ACh-evoked depolarization; hits give low values. AID 2553. B-score at 10 µM. 310,000 tested, 1.1% active. Q61143;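 active means B-score under library mean minus 3 SD, initial fluorescence not abnormally high, positive integrated signal ratio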;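 further: B-score derived from integrated fluorescence ratio over the kinetic read; more negative B-score means stronger inhibition of depolarization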
HEK293 TRPC6 ctr: checks TRPC6 modulator effects in parental HEK293 cells | shares compounds with TRPC6 inh | membrane potential dye fluorescence | membrane potential signal change, % at 10 µM | 2,400 tested, 51% active | AID 488924;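 active means membrane potential signal moves up or down beyond 5 SD from buffer-only wells, on both duplicate plates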
HEK293 MPD ctr 2: second check of TRPC6 modulator effects in parental HEK293 cells | shares compounds with TRPC6 inh | membrane potential dye fluorescence; after compound, maximal acetylcholine stimulation | inhibition, % at 10 µM | 2,400 tested, 14% active;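 active means membrane potential signal drops by more than 5 SD from the mean control signal, in both duplicate plates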;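 further: plate controls were acetylcholine ECmax control wells for no effect and buffer only wells for full effect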
TRPC4/MOR mod: selectivity of TRPC6 modulators against mouse TRPC4. shares compounds with TRPC6 inh. HEK293 TRPC4/mu-opioid, membrane potential fluorescence. percent change from control (negative = decrease, positive = increase), % at 10 µM. 2,400 tested, 69% active. AID 488927;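 active means membrane potential signal moved up or down beyond 5 SD of buffer control wells, in both duplicate plates, actives on both sides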;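 further: plate controls were assay buffer wells for no effect and DAMGO maximal-effect wells for full effect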
TRPC4 ctr inh 2: second selectivity test of TRPC6 modulators against mouse TRPC4; shares compounds with TRPC6 inh; HEK293 TRPC4/mu-opioid, membrane potential dye fluorescence; stimulated with maximal-effect DAMGO; inhibition, % at 10 µM; 2,400 tested, 55% active; AID 488928;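 active means drop in membrane potential signal beyond 5 SD of the control wells in both duplicate plates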;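 further: TRPC4 counter screen for TRPC6 hits run under conditions tuned for TRPC6 not TRPC4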
TRPC6 inh conf: confirmation of mouse TRPC6 inhibitors; shares compounds with TRPC6 inh; HEK293-TRPC6, membrane potential dye, ACh-evoked depolarization; inhibition, % at 10 µM; 3,300 tested, 43% active;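 active means fluorescence ratio falls more than 5 SD below the full-stimulation control mean, in both duplicate runs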;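 further: integrated fluorescence ratio of peak minus minimum over baseline after agonist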
TRPC6 act conf: confirmation of mouse TRPC6 activators; shares compounds with TRPC6 inh; HEK293-TRPC6 membrane potential dye fluorescence, FDSS; activation, % at 10 µM; 2,800 tested, 11% active;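 active means ratio signal rise beyond 5 SD above unstimulated control wells' mean, seen in both duplicate runs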;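 further: plate controls were buffer EC0 wells for no effect and acetylcholine ECmax response for full effect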
The depositor's hits bear a star; i = inactive; x = no result shown.

SMILES | TRPC6 activator | TRPC4 potent | TRPC4 agonist | TRPC4 inh | TRPC6 inh | HEK293 TRPC6 ctr | HEK293 MPD ctr 2 | TRPC4/MOR mod | TRPC4 ctr inh 2 | TRPC6 inh conf | others
CCOC(=O)C1(CCc2ccccc2)CCN(Cc2ccc3c(c2)OCCO3)CC1 | i | i | i | i | i | x | x | x | x | x
Cc1ccsc1C(=O)C1CCCN(Cc2ccccc2O)C1 (stereo not given) | i | i | i | -6* | i | x | x | x | x | x
O=P(Nc1c(Cl)cccc1Cl)(c1ccccc1)c1nc2c(s1)CCCC2 (stereo not given) | i | i | i | i | i | x | x | x | x | x
COc1ccc(CNCCc2c[nH]c3ccccc23)c(OC)c1C | i | i | 182* | i | i | x | x | x | x | x
CCOc1ccccc1CNCCc1ccc2c(c1)OCO2 | i | i | i | i | i | x | x | x | x | x
CCCCCCNC(=O)N[C@H](Cc1ccc(O)cc1)C(=O)NCCC[C@H]1CN2C(=NC[C@H]2CCC)N1CC1CCC1 | i | i | i | i | i | x | x | x | x | x
CCCCn1c(NS(=O)(=O)c2ccccc2)c(C(=O)OCC)c2nc3ccccc3nc21 | i | i | i | i | i | x | x | x | x | x
CCNc1cc(N2CCNCC2)ccc1[N+](=O)[O-] | i | 35* | i | i | -5.7* | -214%* | i | -34%* | 38%* | i | TRPC6 act conf=i
CCOC(=O)c1c(N)n(CCN2CCCCC2)c2nc3ccccc3nc12 | i | i | i | i | -5.9* | -135%* | i | -28%* | 56%* | 56%* | TRPC6 act conf=i
Cc1ccc(N=C(/N=C(\N)N[N+](=O)[O-])Nc2ccc(C)cc2)cc1 | i | i | i | i | i | x | x | x | x | x
COc1cccc(CNCCc2c[nH]c3ccccc23)c1 | i | i | i | i | i | x | x | x | x | x
Cc1ccc(/C=C2/Sc3ccc(C(=O)N4CCC5(CC4)OCCO5)cc3NC2=O)cc1 | i | i | i | i | i | x | x | x | x | x
CN1CCc2nc3sc(C#N)c(N)c3c(-c3cccs3)c2C1 | i | i | i | i | -9.2* | -192%* | i | -32%* | 34%* | i | TRPC6 act conf=i
C[n+]1c(-c2ccccc2)c2cc(N)ccc2c2ccc(N)cc21 | i | i | i | i | -6.7* | -208%* | 80%* | -73%* | 68%* | 56%* | TRPC6 act conf=i
CN(C)c1ccc(-[n+]2c(-c3ccccc3)cc(-c3ccccc3)cc2-c2ccccc2)cc1 | i | 11* | i | i | i | x | x | x | x | x
COc1cc(C[C@@H](C)N)c(OC)cc1I | i | i | i | i | -5.2* | i | i | i | 42%* | 42%* | TRPC6 act conf=i
COCc1ccc(CN2CCCC(C(=O)c3sccc3C)C2)o1 (stereo not given) | i | i | i | i | i | x | x | x | x | x
CC(C)(C)C(=O)OC[N+](C)(C)CCOC(=O)C(O)(c1ccccc1)C1CCCC1 (stereo not given) | i | i | i | i | -5.6* | i | 83%* | i | i | 86%* | TRPC6 act conf=i
CCOc1ccccc1CN1C2CCC1CC(c1ccc(C)cc1)C2 (stereo not given) | 16* | i | i | i | i | 265%* | i | 69%* | 58%* | i | TRPC6 act conf=108%*
Cc1c(N=Nc2c(O)n(Cc3ccccc3)c(=O)[nH]c2=O)c(=O)n(-c2ccccc2)n1C | i | i | i | i | i | x | x | x | x | x
CCN(CC)C(=O)c1ccc2c(c1)C1C=CCC1C(C(=O)O)N2 (stereo not given) | i | i | i | i | i | x | x | x | x | x

Screening data deposited in PubChem BioAssay by Johns Hopkins Ion Channel Center.
